Measured values published in ChEMBL document CHEMBL2016474, “Structure-activity analysis and cell-based optimization of human galactokinase inhibitors” (ACS Med Chem Lett, 2011).
Active and inactive are the calls of the source. The calls are words filed in the database; no cut-off is given here.

Tests used:
Galactokinase [1] = biological target: T1, Galactokinase (Homo sapiens, UniProt P51570); experiment: Inhibition of human […] at >50 uM after 30 mins by Kinase-GloTM assay
How it was run: (§1)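 GALK in vitro inhibition with IC50 determination; each value from three replicate measurements, given with standard deviation. Compounds not active below 50 μM recorded as exceeding that concentration.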

Galactokinase [2] = biological target: T1, Galactokinase; experiment: Inhibition of human galactokinase after 30 mins by Kinase-GloTM assay; how it was run: as §1
Galactokinase [3] = biological target: T1, Galactokinase; experiment: Inhibition of […] in human primary fibroblasts derived from GALT-deficient patients assessed as reduction in accumulation of gal-1P at 50 uM preincubated overnight prior galactose challenge measured after 4 hrs
How it was run: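 Intracellular GALK inhibition in primary fibroblasts from classic galactosemia (GALT-deficient) patients. Compound given at 50 or 100 μM. Read-out is the percent reduction of cellular gal-1P accumulation.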

[4] = Toxicity in human primary fibroblasts assessed as visible signs of lethality at 50 uM; assay type: cell-based; settings: fibroblast
[5] = Toxicity in human primary fibroblasts assessed as lethality at >= 50 uM within 1 hr; assay type: cell-based; settings: fibroblast
[6] = Toxicity in human primary fibroblasts; assay type: cell-based; settings: fibroblast

T1 sequence (P51570 whole entry): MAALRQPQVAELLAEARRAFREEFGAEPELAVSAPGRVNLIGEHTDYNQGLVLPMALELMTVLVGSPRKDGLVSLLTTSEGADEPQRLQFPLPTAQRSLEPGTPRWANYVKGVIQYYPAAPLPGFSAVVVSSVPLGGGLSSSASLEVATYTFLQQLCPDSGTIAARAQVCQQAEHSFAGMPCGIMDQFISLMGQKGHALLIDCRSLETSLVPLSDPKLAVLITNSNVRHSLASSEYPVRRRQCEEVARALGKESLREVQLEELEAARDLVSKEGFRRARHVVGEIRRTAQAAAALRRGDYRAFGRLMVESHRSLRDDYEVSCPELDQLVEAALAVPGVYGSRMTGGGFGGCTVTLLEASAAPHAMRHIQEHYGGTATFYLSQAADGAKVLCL

SMILES | inhibition (Galactokinase [1]) | IC50 (Galactokinase [2]) [nM] | other results
N#CC1=C(SCc2ccccc2)SCNC1=O | inactive | – | –
CCCCSC1=C(C#N)C(=O)NC(c2ccccc2O)S1 (stereo not given) | inactive | – | –
COc1ccc(C2NC(=O)C(C#N)=C(SCc3ccccc3)S2)cc1 (stereo not given) | – | > 50000 | –
N#CC1=C(SCc2ccccc2)SC(c2ccccc2O)NC1=O (stereo not given) | – | 12000 | –
N#CC1=C(SCc2cccc(N3CCOCC3)c2)SC(c2ccc(O)c(O)c2)NC1=O (stereo not given) | – | 1200 | inhibition (Galactokinase [3]): 16%; Activity [4]: Non-toxic
N#CC1=C(SCc2ccccc2)SC(c2cc(O)ccc2O)NC1=O (stereo not given) | – | 700 | –
CSC1=C(C#N)C(=O)NC(c2ccccc2O)S1 (stereo not given) | – | – | inhibition (Galactokinase [2]): Active
N#CC1=C(SCc2cccc(N3CCOCC3)c2)SC(c2cc(O)ccc2O)NC1=O (stereo not given) | – | 900 | inhibition (Galactokinase [3]): inactive
N#CC1=C(SCc2ccccc2)SC(c2ccc(C(=O)O)cc2)NC1=O (stereo not given) | – | – | inhibition (Galactokinase [2]): Active
CC(=O)Oc1ccc(C2NC(=O)C(C#N)=C(SCc3ccccc3)S2)cc1OC(C)=O (stereo not given) | – | – | Activity [5]: Toxic
N#CC1=C(SCc2ccccc2)SC(c2ccc(O)cc2)NC1=O (stereo not given) | – | 1800 | –
CC1(C)NC(=O)C(C#N)=C(SCc2ccccc2)S1 | inactive | – | –
CSC1=C(C#N)C(=O)NC(c2ccc(Cl)cc2Cl)S1 (stereo not given) | inactive | – | –
N#CC1=C(SCc2ccccc2)SC(c2ccc(O)cc2O)NC1=O (stereo not given) | – | 1200 | –
N#CC1=C(SCc2ccccc2)SC(c2ccc3c(c2)OCO3)NC1=O (stereo not given) | – | 22500 | –
CC1NC(=O)C(C#N)=C(SCc2ccccc2)S1 (stereo not given) | inactive | – | –
N#CC1=C(SCc2ccccc2)SC(c2ccc(O)c(O)c2)NC1=O (stereo not given) | – | – | Activity [6]: Toxic
N#CC1=C(SCc2cccc(N3CCOCC3)c2)SC(c2ccc(O)cc2)NC1=O (stereo not given) | – | 2400 | inhibition (Galactokinase [3]): inactive; Activity [4]: Non-toxic
N#CC1=C(SCc2ccccc2)SC(c2cccc(O)c2)NC1=O (stereo not given) | – | 50000 | –
N#CC1=C(SCc2ccc(O)cc2)SC2(CCC(C(=O)O)CC2)NC1=O (stereo not given) | inactive | – | –
